Laboratory results from ChEMBL document CHEMBL1147524, “Modified norcantharidins; synthesis, protein phosphatases 1 and 2A inhibition, and anticancer activity” (Bioorg Med Chem Lett, 2004).

Test system: L1210
Test: 50% growth inhibition of L1210 (murine leukemia) cell line compared with untreated control cells
Assay type: functional
Settings: Mus musculus
How it was run: (§1)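 MTT assay in cells in logarithmic growth, plated in triplicate at 2,500–3,500 cells/well and grown 24 h before test agent was added (day 0). Cultures at 37 °C, 5% CO₂, in media with 10% foetal bovine serum, penicillin, streptomycin and glutamine. Agents were dissolved in DMSO as 5 mM stocks. Absorbance was read at 540 nm. GI50 was taken from the optical density difference between day 0 and the end of drug exposure.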

| SMILES | GI50 [µM] |
| --- | --- |
| COC(=O)c1cccc(NC(=O)C2C(C(=O)O)[C@@H]3C=C[C@H]2O3)c1 (stereo not given in full) | > 100 |
| CN(C)C(=O)C1C(C(=O)O)[C@@H]2C=C[C@H]1O2.CNC (stereo not given in full) | 48 |
| COC(=O)c1cccc(NC(=O)C2C(C(=O)O)[C@@H]3CC[C@H]2O3)c1 (stereo not given in full) | > 100 |
| COC(=O)C1C(C(=O)Nc2ccc(Cl)cc2)[C@H]2CC[C@@H]1O2 (stereo not given in full) | > 100 |
| O=C(O)C1C(C(=O)OCc2ccccc2)[C@H]2CC[C@@H]1O2 (single isomer, unassigned) | > 100 |
| O=C(O)c1cccc(NC(=O)C2C(C(=O)O)[C@@H]3C=C[C@H]2O3)c1 (stereo not given in full) | > 100 |
| O=C1OC(=O)C2C1[C@@H]1CC[C@H]2O1 (stereo not given in full) | 13 |
| C[C@@]12C(=O)OC(=O)[C@]1(C)[C@H]1CC[C@@H]2O1 [CANTHARIDIN] | 15 |
| CN.CNC(=O)C1C(C(=O)O)[C@@H]2C=C[C@H]1O2 (stereo not given in full) | > 100 |
| O=C(OC[C@H]1C[C@@H]2O[C@H]1[C@H]1C(=O)OC(=O)[C@H]12)c1ccccc1 | 49 |
| CCOC(=O)c1ccc(NC(=O)C2C(C(=O)O)[C@@H]3CC[C@H]2O3)cc1 (stereo not given in full) | > 100 |
| N#CC[C@]12C=C[C@H](O1)[C@@H]1C(=O)OC(=O)C12 (stereo not given in full) | > 100 |
| CCOC(=O)c1ccc(NC(=O)C2C(C(=O)O)[C@@H]3C=C[C@H]2O3)cc1 (stereo not given in full) | > 100 |
| CC(=O)NC[C@@]12C=C[C@@H](O1)C1C(=O)OC(=O)[C@H]12 (stereo not given in full) | > 100 |
| CC(=O)NC[C@@]12CC[C@@H](O1)C1C(=O)OC(=O)[C@H]12 (stereo not given in full) | > 100 |

Test system: NCI-H460
Test: 50% growth inhibition of H460 (human lung carcinoma) cell line compared with untreated control cells
Assay type: functional
Settings: not given
How it was run: as §1

| SMILES | GI50 [µM] |
| --- | --- |
| COC(=O)c1cccc(NC(=O)C2C(C(=O)O)[C@@H]3C=C[C@H]2O3)c1 (stereo not given in full) | > 100 |
| CN(C)C(=O)C1C(C(=O)O)[C@@H]2C=C[C@H]1O2.CNC (stereo not given in full) | 41 |
| COC(=O)c1cccc(NC(=O)C2C(C(=O)O)[C@@H]3CC[C@H]2O3)c1 (stereo not given in full) | > 100 |
| COC(=O)C1C(C(=O)Nc2ccc(Cl)cc2)[C@H]2CC[C@@H]1O2 (stereo not given in full) | > 100 |
| O=C(O)C1C(C(=O)OCc2ccccc2)[C@H]2CC[C@@H]1O2 (single isomer, unassigned) | > 100 |
| O=C(O)c1cccc(NC(=O)C2C(C(=O)O)[C@@H]3C=C[C@H]2O3)c1 (stereo not given in full) | > 100 |
| O=C1OC(=O)C2C1[C@@H]1CC[C@H]2O1 (stereo not given in full) | 50 |
| C[C@@]12C(=O)OC(=O)[C@]1(C)[C@H]1CC[C@@H]2O1 [CANTHARIDIN] | 4.3 |
| CN.CNC(=O)C1C(C(=O)O)[C@@H]2C=C[C@H]1O2 (stereo not given in full) | > 100 |
| O=C(OC[C@H]1C[C@@H]2O[C@H]1[C@H]1C(=O)OC(=O)[C@H]12)c1ccccc1 | 43 |
| CCOC(=O)c1ccc(NC(=O)C2C(C(=O)O)[C@@H]3CC[C@H]2O3)cc1 (stereo not given in full) | > 100 |
| N#CC[C@]12C=C[C@H](O1)[C@@H]1C(=O)OC(=O)C12 (stereo not given in full) | > 100 |
| CCOC(=O)c1ccc(NC(=O)C2C(C(=O)O)[C@@H]3C=C[C@H]2O3)cc1 (stereo not given in full) | > 100 |
| CC(=O)NC[C@@]12C=C[C@@H](O1)C1C(=O)OC(=O)[C@H]12 (stereo not given in full) | > 100 |
| CC(=O)NC[C@@]12CC[C@@H](O1)C1C(=O)OC(=O)[C@H]12 (stereo not given in full) | > 100 |

Test system: A2780
Test: 50% growth inhibition of A2780 (Human ovarian carcinoma) cell line compared with untreated control cells
Assay type: functional
Settings: not given
How it was run: as §1

| SMILES | GI50 [µM] |
| --- | --- |
| COC(=O)c1cccc(NC(=O)C2C(C(=O)O)[C@@H]3C=C[C@H]2O3)c1 (stereo not given in full) | 97 |
| CN(C)C(=O)C1C(C(=O)O)[C@@H]2C=C[C@H]1O2.CNC (stereo not given in full) | 40 |
| COC(=O)c1cccc(NC(=O)C2C(C(=O)O)[C@@H]3CC[C@H]2O3)c1 (stereo not given in full) | 90 |
| COC(=O)C1C(C(=O)Nc2ccc(Cl)cc2)[C@H]2CC[C@@H]1O2 (stereo not given in full) | 98 |
| O=C(O)C1C(C(=O)OCc2ccccc2)[C@H]2CC[C@@H]1O2 (single isomer, unassigned) | 81 |
| O=C(O)c1cccc(NC(=O)C2C(C(=O)O)[C@@H]3C=C[C@H]2O3)c1 (stereo not given in full) | 82 |
| O=C1OC(=O)C2C1[C@@H]1CC[C@H]2O1 (stereo not given in full) | 39 |
| C[C@@]12C(=O)OC(=O)[C@]1(C)[C@H]1CC[C@@H]2O1 [CANTHARIDIN] | 10 |
| CN.CNC(=O)C1C(C(=O)O)[C@@H]2C=C[C@H]1O2 (stereo not given in full) | 88 |
| O=C(OC[C@H]1C[C@@H]2O[C@H]1[C@H]1C(=O)OC(=O)[C@H]12)c1ccccc1 | 30 |
| CCOC(=O)c1ccc(NC(=O)C2C(C(=O)O)[C@@H]3CC[C@H]2O3)cc1 (stereo not given in full) | 80 |
| N#CC[C@]12C=C[C@H](O1)[C@@H]1C(=O)OC(=O)C12 (stereo not given in full) | 85 |
| CCOC(=O)c1ccc(NC(=O)C2C(C(=O)O)[C@@H]3C=C[C@H]2O3)cc1 (stereo not given in full) | 83 |
| CC(=O)NC[C@@]12C=C[C@@H](O1)C1C(=O)OC(=O)[C@H]12 (stereo not given in full) | 98 |
| CC(=O)NC[C@@]12CC[C@@H](O1)C1C(=O)OC(=O)[C@H]12 (stereo not given in full) | 95 |

Test system: HT-29
Test: 50% growth inhibition of HT-29 (human colorectal carcinoma) cell line compared with untreated control cells
Assay type: functional
Settings: not given
How it was run: as §1

| SMILES | GI50 [µM] |
| --- | --- |
| COC(=O)c1cccc(NC(=O)C2C(C(=O)O)[C@@H]3C=C[C@H]2O3)c1 (stereo not given in full) | > 100 |
| CN(C)C(=O)C1C(C(=O)O)[C@@H]2C=C[C@H]1O2.CNC (stereo not given in full) | 49 |
| COC(=O)c1cccc(NC(=O)C2C(C(=O)O)[C@@H]3CC[C@H]2O3)c1 (stereo not given in full) | > 100 |
| COC(=O)C1C(C(=O)Nc2ccc(Cl)cc2)[C@H]2CC[C@@H]1O2 (stereo not given in full) | > 100 |
| O=C(O)C1C(C(=O)OCc2ccccc2)[C@H]2CC[C@@H]1O2 (single isomer, unassigned) | > 100 |
| O=C(O)c1cccc(NC(=O)C2C(C(=O)O)[C@@H]3C=C[C@H]2O3)c1 (stereo not given in full) | > 100 |
| O=C1OC(=O)C2C1[C@@H]1CC[C@H]2O1 (stereo not given in full) | 33 |
| C[C@@]12C(=O)OC(=O)[C@]1(C)[C@H]1CC[C@@H]2O1 [CANTHARIDIN] | 6.4 |
| CN.CNC(=O)C1C(C(=O)O)[C@@H]2C=C[C@H]1O2 (stereo not given in full) | 89 |
| O=C(OC[C@H]1C[C@@H]2O[C@H]1[C@H]1C(=O)OC(=O)[C@H]12)c1ccccc1 | 57 |
| CCOC(=O)c1ccc(NC(=O)C2C(C(=O)O)[C@@H]3CC[C@H]2O3)cc1 (stereo not given in full) | > 100 |
| N#CC[C@]12C=C[C@H](O1)[C@@H]1C(=O)OC(=O)C12 (stereo not given in full) | > 100 |
| CCOC(=O)c1ccc(NC(=O)C2C(C(=O)O)[C@@H]3C=C[C@H]2O3)cc1 (stereo not given in full) | > 100 |
| CC(=O)NC[C@@]12C=C[C@@H](O1)C1C(=O)OC(=O)[C@H]12 (stereo not given in full) | > 100 |
| CC(=O)NC[C@@]12CC[C@@H](O1)C1C(=O)OC(=O)[C@H]12 (stereo not given in full) | > 100 |

Test system: not listed separately
Test: Inhibitory activity against protein phosphatase 2A from human red blood cells
Settings: not given
How it was run: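 Purified PP2A (0.3 mU/well) was preincubated 10 min with inhibitor in 50 mM Tris–HCl, pH 7.0, with CaCl₂. The reaction was started with hexapeptide substrate […] (200 μM), run 60 min at room temperature, and stopped with malachite green. A650 was read after 10 min. IC50 came from dose–response curves as the mean of three independent replicates.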

| SMILES | IC50 [µM] |
| --- | --- |
| COC(=O)c1cccc(NC(=O)C2C(C(=O)O)[C@@H]3C=C[C@H]2O3)c1 (stereo not given in full) | 12 |
| CN(C)C(=O)C1C(C(=O)O)[C@@H]2C=C[C@H]1O2.CNC (stereo not given in full) | 3.2 |
| COC(=O)c1cccc(NC(=O)C2C(C(=O)O)[C@@H]3CC[C@H]2O3)c1 (stereo not given in full) | 7.7 |
| COC(=O)C1C(C(=O)Nc2ccc(Cl)cc2)[C@H]2CC[C@@H]1O2 (stereo not given in full) | > 100 |
| O=C(O)C1C(C(=O)OCc2ccccc2)[C@H]2CC[C@@H]1O2 (single isomer, unassigned) | > 100 |
| O=C(O)c1cccc(NC(=O)C2C(C(=O)O)[C@@H]3C=C[C@H]2O3)c1 (stereo not given in full) | 7 |
| O=C1OC(=O)C2C1[C@@H]1CC[C@H]2O1 (stereo not given in full) | 0.96 |
| C[C@@]12C(=O)OC(=O)[C@]1(C)[C@H]1CC[C@@H]2O1 [CANTHARIDIN] | 0.6 |
| CN.CNC(=O)C1C(C(=O)O)[C@@H]2C=C[C@H]1O2 (stereo not given in full) | > 100 |
| O=C(OC[C@H]1C[C@@H]2O[C@H]1[C@H]1C(=O)OC(=O)[C@H]12)c1ccccc1 | 13 |
| CCOC(=O)c1ccc(NC(=O)C2C(C(=O)O)[C@@H]3CC[C@H]2O3)cc1 (stereo not given in full) | 9.2 |
| N#CC[C@]12C=C[C@H](O1)[C@@H]1C(=O)OC(=O)C12 (stereo not given in full) | > 100 |
| CCOC(=O)c1ccc(NC(=O)C2C(C(=O)O)[C@@H]3C=C[C@H]2O3)cc1 (stereo not given in full) | 21 |
| CC(=O)NC[C@@]12C=C[C@@H](O1)C1C(=O)OC(=O)[C@H]12 (stereo not given in full) | > 100 |
| CC(=O)NC[C@@]12CC[C@@H](O1)C1C(=O)OC(=O)[C@H]12 (stereo not given in full) | > 100 |

Test system: G-401
Test: 50% growth inhibition of G401 (human kidney carcinoma) cell line compared with untreated control cells
Assay type: functional
Settings: not given
How it was run: as §1

| SMILES | GI50 [µM] |
| --- | --- |
| COC(=O)c1cccc(NC(=O)C2C(C(=O)O)[C@@H]3C=C[C@H]2O3)c1 (stereo not given in full) | > 100 |
| CN(C)C(=O)C1C(C(=O)O)[C@@H]2C=C[C@H]1O2.CNC (stereo not given in full) | 25 |
| COC(=O)c1cccc(NC(=O)C2C(C(=O)O)[C@@H]3CC[C@H]2O3)c1 (stereo not given in full) | > 100 |
| COC(=O)C1C(C(=O)Nc2ccc(Cl)cc2)[C@H]2CC[C@@H]1O2 (stereo not given in full) | > 100 |
| O=C(O)C1C(C(=O)OCc2ccccc2)[C@H]2CC[C@@H]1O2 (single isomer, unassigned) | > 100 |
| O=C(O)c1cccc(NC(=O)C2C(C(=O)O)[C@@H]3C=C[C@H]2O3)c1 (stereo not given in full) | > 100 |
| O=C1OC(=O)C2C1[C@@H]1CC[C@H]2O1 (stereo not given in full) | 35 |
| C[C@@]12C(=O)OC(=O)[C@]1(C)[C@H]1CC[C@@H]2O1 [CANTHARIDIN] | 3.5 |
| CN.CNC(=O)C1C(C(=O)O)[C@@H]2C=C[C@H]1O2 (stereo not given in full) | > 100 |
| O=C(OC[C@H]1C[C@@H]2O[C@H]1[C@H]1C(=O)OC(=O)[C@H]12)c1ccccc1 | 53 |
| CCOC(=O)c1ccc(NC(=O)C2C(C(=O)O)[C@@H]3CC[C@H]2O3)cc1 (stereo not given in full) | > 100 |
| N#CC[C@]12C=C[C@H](O1)[C@@H]1C(=O)OC(=O)C12 (stereo not given in full) | > 100 |
| CCOC(=O)c1ccc(NC(=O)C2C(C(=O)O)[C@@H]3C=C[C@H]2O3)cc1 (stereo not given in full) | > 100 |
| CC(=O)NC[C@@]12C=C[C@@H](O1)C1C(=O)OC(=O)[C@H]12 (stereo not given in full) | > 100 |
| CC(=O)NC[C@@]12CC[C@@H](O1)C1C(=O)OC(=O)[C@H]12 (stereo not given in full) | > 100 |
